Active and inactive are the calls of the source. No cut-off for these calls is given here.
Key:
[1] = Volume of distribution at steady state in rat at 1 mg/kg, iv and 5 mg/kg, po; assay type: ADME, organism-based; settings: in vivo, read-out: Vdss
Procedure, shortened: (§1)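 Single-compound PK. Intravenous dose 1 mg/kg given as a 60% PEG solution. Oral dose 5 mg/kg given as an aqueous suspension in 1% methylcellulose. Plasma clearance, steady-state volume of distribution, half-life and oral bioavailability were determined from these doses.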

[2] = target: Proto-oncogene tyrosine-protein kinase Src (Homo sapiens) (UniProt P12931); assay: Inhibition of Src_N1 (unknown origin) at 0.1 uM
Sequence of Proto-oncogene tyrosine-protein kinase Src (Homo sapiens) (P12931 2-536 limits assumed): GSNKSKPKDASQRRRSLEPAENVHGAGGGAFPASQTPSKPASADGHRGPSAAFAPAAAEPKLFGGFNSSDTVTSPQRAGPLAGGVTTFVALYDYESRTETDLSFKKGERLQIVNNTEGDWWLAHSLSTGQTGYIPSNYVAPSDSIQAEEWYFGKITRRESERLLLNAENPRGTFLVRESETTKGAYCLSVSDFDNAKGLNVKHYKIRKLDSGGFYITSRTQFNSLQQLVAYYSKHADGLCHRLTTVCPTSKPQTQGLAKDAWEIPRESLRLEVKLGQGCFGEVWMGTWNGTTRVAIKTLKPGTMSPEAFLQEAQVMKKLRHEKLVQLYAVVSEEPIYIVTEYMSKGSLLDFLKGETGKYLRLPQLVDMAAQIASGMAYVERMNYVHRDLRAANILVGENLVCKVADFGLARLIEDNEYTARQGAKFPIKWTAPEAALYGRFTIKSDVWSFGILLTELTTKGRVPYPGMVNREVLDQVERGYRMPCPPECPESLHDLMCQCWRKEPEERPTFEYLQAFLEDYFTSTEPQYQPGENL
Procedure, shortened: (§2)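 Kinase selectivity panel of 298 kinases, test compound at 0.1 μM, percent inhibition reported.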

[3] = Plasma clearance in dog at 1 mg/kg, iv and 5 mg/kg, po; assay type: ADME, organism-based, Canis lupus familiaris; procedure, shortened: as §1
[4] = Plasma clearance in mouse at 1 mg/kg, iv and 5 mg/kg, po; assay type: ADME, organism-based; procedure, shortened: as §1
[5] = Half life in cynomolgus monkey at 1 mg/kg, iv and 5 mg/kg, po; assay type: ADME, organism-based, Macaca fascicularis; settings: in vivo; procedure, shortened: as §1
MDR1 = assay: Apparent permeability from apical to basolateral side in MDCK cells expressing human MDR1 at 5 uM after 60 to 180 mins by LC-MS/MS analysis; assay type: ADME, cell-based, Canis lupus familiaris; settings: dog
[6] = target: Mitogen-activated protein kinase 8 (Homo sapiens, UniProt P45983); assay: Inhibition of JNK1 (unknown origin)
Sequence of Mitogen-activated protein kinase 8 (P45983 whole entry): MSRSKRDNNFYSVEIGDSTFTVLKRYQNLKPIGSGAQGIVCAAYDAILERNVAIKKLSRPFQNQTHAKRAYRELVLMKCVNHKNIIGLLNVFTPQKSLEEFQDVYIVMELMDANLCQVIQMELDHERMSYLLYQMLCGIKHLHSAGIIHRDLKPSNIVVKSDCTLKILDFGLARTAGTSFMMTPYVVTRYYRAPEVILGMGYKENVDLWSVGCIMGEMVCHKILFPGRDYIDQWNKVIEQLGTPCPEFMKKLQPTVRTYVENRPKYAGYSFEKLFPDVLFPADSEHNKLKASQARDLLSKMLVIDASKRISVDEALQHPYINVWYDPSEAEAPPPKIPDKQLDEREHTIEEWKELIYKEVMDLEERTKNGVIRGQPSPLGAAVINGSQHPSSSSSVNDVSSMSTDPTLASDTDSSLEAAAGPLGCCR

[7] = Plasma clearance in rat at 1 mg/kg, iv and 5 mg/kg, po; assay type: ADME, organism-based; procedure, shortened: as §1
[8] = Oral bioavailability in cynomolgus monkey at 5 mg/kg; assay type: ADME, organism-based, Macaca fascicularis; settings: in vivo; procedure, shortened: as §1
[9] = Half life in rat at 1 mg/kg, iv and 5 mg/kg, po; assay type: ADME, organism-based; settings: in vivo; procedure, shortened: as §1
[10] = target: Mitogen-activated protein kinase kinase kinase 11 (Homo sapiens, UniProt Q16584); assay: Inhibition of MLK3 (unknown origin)
Sequence of Mitogen-activated protein kinase kinase kinase 11 (Q16584 whole entry): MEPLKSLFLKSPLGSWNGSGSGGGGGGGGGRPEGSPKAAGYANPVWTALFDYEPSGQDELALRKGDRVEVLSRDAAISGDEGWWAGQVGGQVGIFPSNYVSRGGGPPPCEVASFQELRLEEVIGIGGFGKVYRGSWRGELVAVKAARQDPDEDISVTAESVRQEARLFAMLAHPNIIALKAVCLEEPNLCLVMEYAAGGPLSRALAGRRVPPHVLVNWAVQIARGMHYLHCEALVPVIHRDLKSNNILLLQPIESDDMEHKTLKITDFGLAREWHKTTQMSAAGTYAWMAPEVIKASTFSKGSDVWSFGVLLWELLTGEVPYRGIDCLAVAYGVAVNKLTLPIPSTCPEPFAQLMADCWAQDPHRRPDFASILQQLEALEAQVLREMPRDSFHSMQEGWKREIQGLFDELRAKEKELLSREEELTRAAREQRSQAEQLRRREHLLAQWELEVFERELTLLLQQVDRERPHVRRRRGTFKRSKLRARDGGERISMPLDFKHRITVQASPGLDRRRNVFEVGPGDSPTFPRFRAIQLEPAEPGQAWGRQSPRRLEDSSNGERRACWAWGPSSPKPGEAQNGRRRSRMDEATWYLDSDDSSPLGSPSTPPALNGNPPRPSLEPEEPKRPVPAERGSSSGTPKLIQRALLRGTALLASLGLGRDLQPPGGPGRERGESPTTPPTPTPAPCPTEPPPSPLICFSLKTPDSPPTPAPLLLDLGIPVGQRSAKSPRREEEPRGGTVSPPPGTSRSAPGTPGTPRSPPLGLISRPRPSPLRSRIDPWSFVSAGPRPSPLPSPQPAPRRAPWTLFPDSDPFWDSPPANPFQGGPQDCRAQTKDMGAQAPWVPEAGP

Mus musculus = assay: Neuroprotective activity against C57Bl/6 mouse Parkinson's disease model assessed as reduction of MPTP-induced increase in phosphorylated c-Jun level in substantia nigra at 37.5 to 75 mg/kg, po administered 30 mins prior to MPTP challenge followed by 2nd dosing after 12 and 24 hrs measured 1 hr post last dose by ELISA relative to vehicle-treated control; assay type: functional, organism-based
[11] = Oral bioavailability in rat at 5 mg/kg; assay type: ADME, organism-based; settings: in vivo; procedure, shortened: as §1
[12] = target: T1, Ephrin type-A receptor 1 (Homo sapiens) (UniProt P21709); assay: Inhibition of EphA1 (unknown origin) at 0.1 uM; procedure, shortened: as §2
T1 sequence (whole entry): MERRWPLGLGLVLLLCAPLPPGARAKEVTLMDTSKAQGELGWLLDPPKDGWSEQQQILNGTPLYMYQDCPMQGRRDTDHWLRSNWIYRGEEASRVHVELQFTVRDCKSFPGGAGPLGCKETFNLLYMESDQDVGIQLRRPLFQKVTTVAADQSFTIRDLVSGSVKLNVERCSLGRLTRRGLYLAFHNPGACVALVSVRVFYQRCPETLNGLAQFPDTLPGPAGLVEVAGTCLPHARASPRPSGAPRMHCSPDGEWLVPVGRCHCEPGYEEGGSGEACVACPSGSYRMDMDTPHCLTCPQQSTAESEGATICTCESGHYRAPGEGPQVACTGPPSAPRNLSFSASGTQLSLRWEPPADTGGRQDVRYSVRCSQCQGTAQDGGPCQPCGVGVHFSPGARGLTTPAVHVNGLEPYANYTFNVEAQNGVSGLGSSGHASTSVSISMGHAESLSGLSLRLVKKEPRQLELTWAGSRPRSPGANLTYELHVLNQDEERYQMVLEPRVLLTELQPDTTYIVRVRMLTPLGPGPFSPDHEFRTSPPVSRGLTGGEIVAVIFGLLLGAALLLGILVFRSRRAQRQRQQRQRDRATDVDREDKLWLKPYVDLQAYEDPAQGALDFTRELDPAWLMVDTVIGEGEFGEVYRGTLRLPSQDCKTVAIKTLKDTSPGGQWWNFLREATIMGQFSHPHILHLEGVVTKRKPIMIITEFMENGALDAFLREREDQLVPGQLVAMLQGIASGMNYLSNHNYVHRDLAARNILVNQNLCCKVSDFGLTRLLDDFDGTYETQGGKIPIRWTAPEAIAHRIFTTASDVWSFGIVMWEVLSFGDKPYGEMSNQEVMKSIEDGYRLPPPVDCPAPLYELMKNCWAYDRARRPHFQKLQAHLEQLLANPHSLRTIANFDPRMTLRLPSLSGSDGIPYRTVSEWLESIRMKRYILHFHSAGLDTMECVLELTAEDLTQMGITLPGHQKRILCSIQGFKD

[13] = target: Mitogen-activated protein kinase 10 (Homo sapiens, UniProt P53779); assay: Inhibition of JNK3 (unknown origin)
Sequence of Mitogen-activated protein kinase 10 (P53779 whole entry): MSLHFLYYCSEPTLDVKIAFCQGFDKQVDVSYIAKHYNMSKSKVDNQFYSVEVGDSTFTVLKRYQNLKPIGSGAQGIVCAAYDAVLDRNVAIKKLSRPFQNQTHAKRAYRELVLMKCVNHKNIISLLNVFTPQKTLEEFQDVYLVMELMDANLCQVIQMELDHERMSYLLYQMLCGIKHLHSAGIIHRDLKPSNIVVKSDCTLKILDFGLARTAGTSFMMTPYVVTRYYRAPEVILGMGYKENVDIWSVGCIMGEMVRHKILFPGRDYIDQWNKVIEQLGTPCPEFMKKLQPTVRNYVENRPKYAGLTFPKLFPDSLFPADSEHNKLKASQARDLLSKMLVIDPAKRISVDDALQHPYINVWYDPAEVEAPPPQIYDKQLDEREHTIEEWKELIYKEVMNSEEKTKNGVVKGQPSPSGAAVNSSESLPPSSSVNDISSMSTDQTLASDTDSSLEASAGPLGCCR

[14] = target: Tyrosine-protein kinase Lck (Homo sapiens) (UniProt P06239); assay: Inhibition of LCK (unknown origin) at 0.1 uM; procedure, shortened: as §2
Sequence of Tyrosine-protein kinase Lck (Homo sapiens) (P06239 2-509 limits assumed): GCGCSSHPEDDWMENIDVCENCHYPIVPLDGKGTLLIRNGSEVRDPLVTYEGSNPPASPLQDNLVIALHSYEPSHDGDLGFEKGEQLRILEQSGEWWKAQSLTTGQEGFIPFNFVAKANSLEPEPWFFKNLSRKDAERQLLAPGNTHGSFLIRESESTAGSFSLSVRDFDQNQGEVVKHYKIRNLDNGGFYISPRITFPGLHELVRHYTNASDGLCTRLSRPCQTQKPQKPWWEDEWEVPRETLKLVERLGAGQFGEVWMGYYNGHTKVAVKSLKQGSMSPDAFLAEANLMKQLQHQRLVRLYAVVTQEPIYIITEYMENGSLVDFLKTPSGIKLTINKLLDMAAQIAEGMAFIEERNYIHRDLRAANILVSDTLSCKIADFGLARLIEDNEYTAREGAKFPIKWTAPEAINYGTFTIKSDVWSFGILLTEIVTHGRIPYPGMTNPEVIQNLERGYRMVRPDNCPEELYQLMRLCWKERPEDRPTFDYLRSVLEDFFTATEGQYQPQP

[15] = Plasma clearance in cynomolgus monkey at 1 mg/kg, iv and 5 mg/kg, po; assay type: ADME, organism-based, Macaca fascicularis; procedure, shortened: as §1
[16] = Volume of distribution at steady state in mouse at 1 mg/kg, iv and 5 mg/kg, po; assay type: ADME, organism-based; settings: in vivo, read-out: Vdss; procedure, shortened: as §1

- Vd [1]: 3.7 L/kg
- inhibition [2]: > 80%
- clearance [3]: 41 mL/min/kg
- clearance [4]: 56 mL/min/kg
- half-life [5]: 144 min
- Papp A→B at 5 µM (MDR1): 6 ×10⁻⁶ cm/s
- IC50 [6]: 129 nM
- clearance [7]: 30 mL/min/kg
- bioavailability [8]: 19%
- half-life [9]: 108 min
- IC50 [10]: 602 nM
- bioavailability [11]: 63%
- inhibition [12]: > 80%
- IC50 [13]: 364 nM
- inhibition [14]: > 80%
- clearance [15]: 16 mL/min/kg
- Vd [16]: 2.5 L/kg
Compound: N#Cc1ccnc(Nc2cc(C3CCN(C4COC4)CC3)cc(N3CCC(F)(F)C3)n2)c1
- Activity (Mus musculus): Active
